One block for each molecule: values may come before it.
Tests used:
[1] = target: USP7 catalytic domain (amino acids 208–560) (Homo sapiens, UniProt Q93009); test: Ub-AMC assay, USP7 catalytic domain; type: biochemical; details: for inhibition of USP7: catalytic domain, Ub-AMC, concentrations up to 100 μM
Method in brief: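 Human USP7 catalytic domain (residues 208–560) was expressed in E. coli BL21(DE3), purified on Ni-NTA, thrombin-treated, gel-filtered and used at 250 nM. 2 uM Ub-AMC was then added. Fluorescence (ex 345/em 445 nm) was read every minute for 30 min. IC50 came from initial rates plotted against concentration.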

[2] = Solubility in aqueous buffer; type: physicochemical
USP7 = details: read-out: IC50, USP7; ref Altun et al., 2011; Ritorto et al., 2014; cited from earlier work
USP10 = details: ref Altun et al., 2011; Ritorto et al., 2014; cited from earlier work
USP47 = details: ref Altun et al., 2011; Ritorto et al., 2014; cited from earlier work
[3] = target: full-length USP7 (amino acids 1–1102) (Homo sapiens, UniProt Q93009); test: Ub-AMC assay, full-length USP7; type: biochemical; details: XL188 vs 1
full-length USP7 (amino acids 1–1102), sequence (Q93009 whole entry, the tested form may be a part): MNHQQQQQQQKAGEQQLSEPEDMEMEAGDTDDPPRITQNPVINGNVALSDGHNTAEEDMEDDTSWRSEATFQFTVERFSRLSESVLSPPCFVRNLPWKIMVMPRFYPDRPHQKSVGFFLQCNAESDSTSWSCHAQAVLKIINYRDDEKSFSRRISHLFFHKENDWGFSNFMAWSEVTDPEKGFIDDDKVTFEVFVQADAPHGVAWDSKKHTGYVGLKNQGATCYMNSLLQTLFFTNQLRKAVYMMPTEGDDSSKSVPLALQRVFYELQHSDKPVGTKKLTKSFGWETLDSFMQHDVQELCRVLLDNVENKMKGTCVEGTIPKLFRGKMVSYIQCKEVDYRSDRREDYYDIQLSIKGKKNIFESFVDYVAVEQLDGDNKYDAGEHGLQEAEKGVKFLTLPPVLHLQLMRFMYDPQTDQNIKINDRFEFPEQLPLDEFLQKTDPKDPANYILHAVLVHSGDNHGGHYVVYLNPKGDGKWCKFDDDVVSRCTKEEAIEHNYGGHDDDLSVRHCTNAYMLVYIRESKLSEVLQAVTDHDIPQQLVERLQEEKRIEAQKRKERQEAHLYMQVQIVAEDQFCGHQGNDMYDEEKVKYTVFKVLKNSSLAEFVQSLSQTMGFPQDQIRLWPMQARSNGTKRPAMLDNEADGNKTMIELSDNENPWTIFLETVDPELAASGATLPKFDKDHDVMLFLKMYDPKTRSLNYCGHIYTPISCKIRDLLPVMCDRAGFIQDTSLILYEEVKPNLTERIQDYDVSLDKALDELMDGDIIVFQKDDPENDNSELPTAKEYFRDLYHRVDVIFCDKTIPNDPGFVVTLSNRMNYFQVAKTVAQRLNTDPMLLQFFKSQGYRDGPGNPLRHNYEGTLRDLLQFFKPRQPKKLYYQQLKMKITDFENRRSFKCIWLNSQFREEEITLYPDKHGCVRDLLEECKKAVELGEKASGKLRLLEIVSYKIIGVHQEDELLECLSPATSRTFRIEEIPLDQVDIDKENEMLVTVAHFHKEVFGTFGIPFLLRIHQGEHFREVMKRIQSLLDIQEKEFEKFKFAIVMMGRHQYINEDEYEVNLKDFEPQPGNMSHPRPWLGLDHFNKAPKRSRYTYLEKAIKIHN
Method in brief: (§1)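 Full-length USP7 (1–1102), wild type or Q351 mutant, was expressed in E. coli BL21(DE3), purified by Ni-NTA and Superdex 200 and used at 50 nM. 2 uM Ub-AMC was added and fluorescence (345/445 nm) read each minute over 30 min. Initial rates against concentration gave IC50.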

MCF7 cells = test: HDM2, p53 and p21 protein levels in MCF7 cells; type: cell-based; details: 16 hours
Method in brief: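 MCF7 cells grown in RPMI with 10% heat-inactivated FBS and penicillin/streptomycin at 37 °C, 5% CO2. Treated with test compound or DMSO for 16 h. Where used, cycloheximide (50 ug/ml) was added at 14 h. Cells were washed in PBS and lysed in modified RIPA buffer with phosphatase and protease inhibitors. Protein was quantified by BCA, then immunoblotted for mdm2, p53, p21, GAPDH and USP7.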

full-length USP7Q351S = full-length USP7Q351S (Homo sapiens, UniProt Q93009, Q351S); test: Ub-AMC assay, full-length USP7Q351S; type: biochemical; details: dose-response, amino acids 1–1102
full-length USP7Q351S, sequence (Q93009 whole entry Q351S, the tested form may be a part): as the sequence (Q93009 whole entry, the tested form may be a part) above, with Q351S counted along it
Method in brief: as §1

native USP7 = native USP7 (Homo sapiens, UniProt Q93009); test: Competitive activity based protein profiling with HA-Ub-Vs in HEK293T lysates; type: binding
native USP7, sequence (Q93009 whole entry): as the sequence (Q93009 whole entry, the tested form may be a part) above

panel of purified DUBs = test: Selectivity profiling; type: biochemical
MM.1S cells = test: HDM2, p53 and p21 protein levels in MM.1S cells; type: cell-based; details: 6 hours
Method in brief: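 MM.1S cells were cultured in RPMI with 10% heat-inactivated FBS and penicillin/streptomycin (37 °C, 5% CO2). They were exposed to test compound or DMSO for 6 h, with or without 50 ug/ml cycloheximide added at 4 h. After a PBS wash, cells were lysed in modified RIPA containing phosphatase and protease inhibitors. Lysates were BCA-normalised and immunoblotted for mdm2, p53, p21, GAPDH and USP7.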

[4] = Mouse liver microsome stability; type: in vitro ADME; details: liver microsomes

USP7 catalytic domain (amino acids 208–560), sequence (Q93009 208-560): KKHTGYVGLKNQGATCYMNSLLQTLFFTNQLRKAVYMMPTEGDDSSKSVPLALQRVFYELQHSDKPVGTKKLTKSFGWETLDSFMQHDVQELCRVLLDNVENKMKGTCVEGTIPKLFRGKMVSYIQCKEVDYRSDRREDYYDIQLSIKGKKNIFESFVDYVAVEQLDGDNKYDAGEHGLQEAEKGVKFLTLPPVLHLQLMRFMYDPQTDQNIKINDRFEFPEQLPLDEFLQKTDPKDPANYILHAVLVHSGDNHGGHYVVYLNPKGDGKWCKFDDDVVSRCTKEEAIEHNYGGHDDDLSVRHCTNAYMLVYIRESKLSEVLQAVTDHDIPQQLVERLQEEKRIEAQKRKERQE

inhibition of USP7 [1]: little inhibition
SMILES: N#CC1(Cn2cnc3cc(Cl)ccc3c2=O)CCN(C(=O)CCc2ccccc2)CC1 [Compound 3, 4-((7-chloro-4-oxoquinazolin-3(4H)-yl)methyl)-1-(3-phenylpropanoyl)piperidine-4-carbonitrile]

inhibition of USP7 [1]: abrogated USP7 activity
SMILES: O=c1c2ccc(Cl)cc2ncn1CC1(O)CCN(CCCc2ccccc2)CC1 [Compound 4, 7-chloro-3-((4-hydroxy-1-(3-phenylpropyl)piperidin-4-yl)methyl)quinazolin-4(3H)-one]

fold improvement of biochemical potency ([1]; relative to 1): approximately 10 fold
SMILES: CC(CC(=O)N1CCC(O)(Cn2cnc3cc(Cl)ccc3c2=O)CC1)c1ccccc1 (stereo not drawn) [Compound 8, 7-chloro-3-((4-hydroxy-1-(3-phenylbutanoyl)piperidin-4-yl)methyl)quinazolin-4(3H)-one]

solubility in aqueous buffer [2]: poor | fold more potent than the (S)-stereoisomer (10) ([1]; (R)- vs (S)-stereoisomer): approximately 100 fold
SMILES: C[C@H](CC(=O)N1CCC(O)(Cn2cnc3cc(Cl)ccc3c2=O)CC1)c1ccccc1 [Compound 9, (R)-7-chloro-3-((4-hydroxy-1-(3-phenylbutanoyl)piperidin-4-yl)methyl)quinazolin-4(3H)-one]

Further lines, the molecule ahead of its results:

SMILES: O=C(CCc1ccccc1)N1CCC(Cn2cnc3cc(Cl)ccc3c2=O)CC1 [Compound 2, 7-chloro-3-((1-(3-phenylpropanoyl)piperidin-4-yl)methyl)quinazolin-4(3H)-one]
inhibition of USP7 [1]: little inhibition

SMILES: O=C(CCc1ccccc1)N1CCC(O)(Cn2cnc3cc(Cl)ccc3c2=O)C1 (stereo not drawn) [Compound 5, 7-chloro-3-((3-hydroxy-1-(3-phenylpropanoyl)pyrrolidin-3-yl)methyl)quinazolin-4(3H)-one]
inhibition of USP7 [1]: abrogated USP7 activity

SMILES: CC(=O)N1CCC(O)(Cn2cnc3cc(Cl)ccc3c2=O)CC1 [Compound 6, 3-((1-acetyl-4-hydroxypiperidin-4-yl)methyl)-7-chloroquinazolin-4(3H)-one]
IC50 [1]: > 100 µM

SMILES: O=C(Cc1ccccc1)N1CCC(O)(Cn2cnc3cc(Cl)ccc3c2=O)CC1 [Compound 7, 7-chloro-3-((4-hydroxy-1-(2-phenylacetyl)piperidin-4-yl)methyl)quinazolin-4(3H)-one]
IC50 [1]: > 100 µM

SMILES: CC(=O)c1cc([N+](=O)[O-])c(Sc2ccc(F)cc2F)s1 [Compound P22077]
IC50 (USP7): […] | inhibition of USP10 compared with USP7 (USP10): equipotent | inhibition of USP47 compared with USP7 (USP47): equipotent

SMILES: C[C@H](CC(=O)N1CCC(O)(Cn2cnc3cc(NC(=O)CCN4CCN(C)CC4)ccc3c2=O)CC1)c1ccccc1 [XL188, (R)-N-(3-((4-hydroxy-1-(3-phenylbutanoyl)piperidin-4-yl)methyl)-4-oxo-3,4-dihydroquinazolin-7-yl)-3-(4-methylpiperazin-1-yl)propanamide]
fold improvement in biochemical inhibition of USP7 compared to 1 [3]: 100 fold | levels of p53 and p21 (MCF7 cells): increased | HDM2 level (MCF7 cells; cycloheximide for the last 2 hours): Degradation of HDM2 | inhibition of full-length USP7Q351S (full-length USP7Q351S): resistant | IC50 (native USP7): ~0.9 µM | IC50 [1]: 0.193 µM | inhibition of DUBs other than USP7, panel of 41 purified DUBs (panel of purified DUBs; 10 μM compound, Ub-Rho as substrate): little to no inhibition | HDM2 level (MM.1S cells): loss of HDM2 | levels of p21 and p53 (MM.1S cells): increase | half-life [4]: 31 min

SMILES: C[C@@H](CC(=O)N1CCC(O)(Cn2cnc3cc(NC(=O)CCN4CCN(C)CC4)ccc3c2=O)CC1)c1ccccc1 [XL203C, (S)-N-(3-((4-hydroxy-1-(3-phenylbutanoyl)piperidin-4-yl)methyl)-4-oxo-3,4-dihydroquinazolin-7-yl)-3-(4-methylpiperazin-1-yl)propanamide]
levels of p53 and p21 (MCF7 cells): no observable change | inhibition of other DUBs (panel of purified DUBs; Figure S1G, Table S1, concentration not given): no significant inhibition
